# Source: PubChem BioAssay
# CSN inh – CSN deneddylation inhibition; Q92905; Purified CSN, SCF-Nedd8-OG deneddylation, fluorescence polarization; inhibition, % at 12.5 µM; 360,000 compounds, 0.38% hits;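 active = pattern-corrected inhibition above about 35%, with an unprinted fluorescence ratio check between 0.5 and 1.5, limit read from the data, passing the limit was not always enough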;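 also: 0% = enzyme with substrate and 100% = substrate without enzyme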
#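 Assay system: Purified human Csn5 enzyme expressed in HEK293T cells | Amount: Enzyme 0.24 nM | Measured by: Fluorescence polarization readout | Medium: Tris/NaCl/DTT buffer, pH 7.5 | Compound dosing: One concentration, 12.5 µM, 0.25% DMSO | Times: 90 min incubation of compound, enzyme and substrate at room temperature | Control set: no-enzyme wells high, enzyme-with-substrate wells low | Read-out: % inhibition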
# Rpn11 inh – Rpn11 (human) deubiquitinase inhibition; human 26S proteasome, Ub4-pepOG fluorescence polarization; 20S core pre-blocked with epoxomicin; calls only at 20 µM; 360,000 compounds, 0.59% hits; AID 588493;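 active = inhibition at 20 µM, scaled to each plate's controls, above about 33%, limit read from the data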
# Target sequence (O00487 whole entry, looked up): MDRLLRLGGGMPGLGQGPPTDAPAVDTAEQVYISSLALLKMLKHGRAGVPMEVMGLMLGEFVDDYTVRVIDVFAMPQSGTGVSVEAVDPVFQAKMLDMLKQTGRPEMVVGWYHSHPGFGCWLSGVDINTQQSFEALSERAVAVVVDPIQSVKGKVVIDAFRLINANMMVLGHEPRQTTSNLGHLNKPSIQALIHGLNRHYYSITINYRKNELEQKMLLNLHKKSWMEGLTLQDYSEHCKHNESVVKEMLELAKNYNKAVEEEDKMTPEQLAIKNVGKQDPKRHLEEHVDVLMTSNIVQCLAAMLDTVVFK
# SENP1 inh – blocks the human SENP1 SUMO protease catalytic domain. recombinant SENP1 catalytic domain, CyPet-SUMO1-YPet FRET cleavage. inhibition, % at 10 µM. 360,000 compounds, 0.21% hits. AID 624204;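 active = inhibition at least 30% at 10 µM, raw YFP signal under a set limit, fluorescence ratio 0.5 to 1.5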;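 also: 0% = enzyme with DMSO and 100% = no enzyme wells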
#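 Assay system: hSENP1 catalytic domain, recombinant. Amount: SENP1 enzyme, 20 pM final. Schedule: 50 min reaction, RT, dark. Technique: FRET, CFP and YFP emission. Control set: no-enzyme wells low, DMSO-plus-enzyme wells high control.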
# HNF4A DNA FP – change in binding of human HNF4 alpha to DNA; AID 1224865; HNF4a-FITC DNA binding, fluorescence polarization, 1 h; P41235; activity change, % at 10 µM; 360,000 compounds, 0.3% hits; in the data active = activity change above about 30%, passing the limit was not always enough
# UBC9 SUMO inh – blocks human SUMOylation mediated by UBC9; 290,000 compounds, 0.36% hits; HTRF SUMOylation assay, SAE1/SAE2 + UBC9, in vitro; inhibition, % at 35 µM; P63279; in the data active = inhibition above about 50%, passing the limit was not always enough
# Target sequence (P63279 whole entry, looked up): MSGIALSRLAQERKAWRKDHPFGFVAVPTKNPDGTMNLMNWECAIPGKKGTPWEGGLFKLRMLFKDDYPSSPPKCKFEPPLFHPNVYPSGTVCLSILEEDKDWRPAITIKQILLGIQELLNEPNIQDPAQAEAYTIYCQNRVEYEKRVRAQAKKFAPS
# TPT1 inhibitor – blocks Candida albicans tRNA 2'-phosphotransferase | recombinant caTPT1, FP RNA substrate dephosphorylation | inhibition, % at 5 µM | 300,000 compounds, 0.81% hits;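 active = inhibition above the mean of all tested compounds plus 3 SD, set per screening campaign, cut at about 24% in these data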;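 also: plate controls were DMSO alone for no effect and ferristatin control at 100 nM for full effect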
# caTPT1 confirm – confirmation of Candida albicans TPT1 inhibitors. recombinant caTPT1, fluorescence polarization, RNase T1 coupled. AID 2149. inhibition, % at 5 µM. 2,400 compounds, 74% hits. shares compounds with TPT1 inhibitor;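 active = inhibition above the primary screen limit, the mean inhibition of all tested compounds plus 3 SD, cut at about 25% in these data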
# RNase T1 inh – RNase T1 inhibition in TPT1 counter-screen. shares compounds with TPT1 inhibitor. RNase T1 cleavage, fluorescence polarization, 1536-well. inhibition, % at 5 µM. 2,400 compounds, 83% hits;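 active = inhibition above the solvent-only control well mean plus 3 SD, limit set per screening run, cut at about 23% in these data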;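 also: plate controls were DMSO wells with enzyme for no effect and wells without RNase T1 for full effect; inhibitors block cleavage so intact labeled substrate keeps polarization high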
# Target sequence (P00651 whole entry, looked up): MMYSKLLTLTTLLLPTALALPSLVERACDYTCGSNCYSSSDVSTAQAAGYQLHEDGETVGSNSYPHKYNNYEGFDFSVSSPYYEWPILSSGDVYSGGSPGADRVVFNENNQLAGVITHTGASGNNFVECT
# * hit, by the source's call; i = inactive; x = no result shown. In the library only some 1.8% were active in any assay of this set; here they are far more common.
SMILES,CSN inh,Rpn11 inh,SENP1 inh,HNF4A DNA FP,UBC9 SUMO inh,TPT1 inhibitor,caTPT1 confirm,RNase T1 inh
COc1cccc(NC(=O)CN(C)CC(=O)NC(C)c2ccccc2)c1 (stereo not given),-6,i,3,-3,-22,2,x,x
Cc1ccc(C(=O)O)cc1NS(=O)(=O)c1ccc2ccccc2c1,3,i,0,-3,2,-2,x,x
Cc1ccc(S(=O)(=O)c2cc3c(=O)n4ccccc4nc3n(Cc3ccco3)c2=N)cc1C,x,x,x,x,61,25*,18,21
N#Cc1c(Sc2ncc(C(F)(F)F)cc2Cl)nsc1C/C=N\OCc1c(F)cccc1Cl,20,x,-13,11,14,36*,20,33*
CCOC(=O)/C=c1\s/c(=C\c2ccccc2C)c(=O)n1CC(=O)NCc1ccc2c(c1)OCO2,10,i,-35,11,42,41*,30*,43*
CC(=O)Nc1ccc(S(=O)(=O)N2CCc3cc4c(cc3C2C)OCCCO4)cc1 (stereo not given),3,i,-7,-1,0,1,x,x
CC(NS(=O)(=O)c1ccc(NC(=O)N2CCCCC2)cc1)c1ccccc1 (stereo not given),0,i,-1,1,-12,-1,x,x
Oc1ccc(/C=N/Nc2nc(-c3cccnc3)nc3ccccc23)c(O)c1,9,x,-35,36*,2,46*,59*,69*
O=C1c2ccccc2S(=O)(=O)c2cc(C(=O)N3CCN(c4ccccc4)CC3)ccc21,0,i,2,-2,x,-1,x,x
O=C(O)CSc1nc2sc3c(c2c(=O)n1Cc1ccccc1)CCCCC3,0,i,1,-5,11,1,x,x
CCC(C(=O)NC1CCCC1)N(Cc1ccccc1Cl)C(=O)c1snc(C(N)=O)c1N (stereo not given),2,i,-20,-1,-19,5,x,x
CN(C)C(CNC(=O)CCNS(=O)(=O)c1ccccc1C(F)(F)F)c1ccccc1 (stereo not given),4,i,0,2,x,x,x,x
COc1ccc(NC(=O)CN(C)C(=O)c2ccc(COc3ccccc3)cc2)cc1,-3,i,1,-3,x,x,x,x
CC(=O)c1sc(N/N=C\c2ccccc2O)nc1C,13,x,-29,35*,1,136*,118*,115*
CCCCC(=O)N/N=C/c1ccc(-c2ccc([N+](=O)[O-])cc2)o1,1,i,-35,3,16,13,x,x
Cc1ccc(C(=O)NN2C(=O)/C(=C/c3cn(C)c4ccccc34)SC2=S)cc1,22,i,-26,75,-12,160*,80*,86*
CC(=O)NC/C(C)=N\Nc1ccc([N+](=O)[O-])cc1,13,i,14,10,17,32*,43*,55*
CC1CCN(c2nc3c(c(=O)[nH]c(=O)n3C)n2Cc2ccccc2Cl)CC1,4,i,2,-2,-5,-3,x,x
C=CCn1c(=O)/c(=C/c2ccc(C)o2)s/c1=C(/C#N)C(=O)c1ccccc1,45*,x,-27,50,17,106*,144*,142*
CCSC1=NSC2=NC(=O)/C(=C\c3coc4ccccc4c3=O)C(=N)N12,-66,i,-28,51,4,55*,2,14
O=C1Nc2ccc([N+](=O)[O-])cc2OC1CCN1CCN(c2ccccc2)CC1 (stereo not given),0,i,-69,4,-14,1,x,x
CCOc1ccc(/C=N/NC(=O)c2nnn(-c3nonc3N)c2COc2ccc(F)cc2)cc1,2,i,4,4,31,3,x,x
O=c1c2ccccc2c(/C=N/NS(=O)(=O)c2ccccc2)c(O)n1-c1ccccn1,80*,x,39,120,10,106*,62*,78*
COc1cccc(CCNc2ccc(N3C(=O)CC(C)C3=O)cc2[N+](=O)[O-])c1 (stereo not given),1,i,3,2,-16,1,x,x
Cn1c(/C(C#N)=C/c2ccc(-c3ccc(S(N)(=O)=O)cc3)o2)nc2ccccc21,-71,i,-28,-2,6,118*,120*,121*
SMILES,CSN inh,Rpn11 inh,SENP1 inh,HNF4A DNA FP,UBC9 SUMO inh,TPT1 inhibitor,caTPT1 confirm,RNase T1 inh
COc1ccc2c(c1)cc(C(=O)N/N=C/c1c(O)c(C(=O)O)cc3ccccc13)n2C,18,x,-25,27,43,51*,60*,65*
Cc1ccc(C2=CC(c3cccs3)n3nnnc3N2)cc1 (stereo not given),-2,i,58,-3,-7,-4,x,x
COc1ccc(NC(C)=O)cc1S(=O)(=O)NC(Cc1ccccc1)C(=O)NC(C)c1ccccn1 (stereo not given),0,i,0,0,x,x,x,x
C[C@@H]1CN([C@H](C)CO)C(=O)CCCn2nncc2CO[C@H]1CN(C)C(=O)Nc1ccc(N2CCCCC2)cc1,11,i,-1,8,x,x,x,x
Cc1cc(C)c(Cn2c(=O)[nH][nH]c2=O)cc1Cn1c(=O)[nH][nH]c1=O,0,i,1,3,x,x,x,x
C=CCN1C(=O)/C(=C/c2ccsc2)SC1=S,-3,i,3,4,-8,-2,x,x
COc1ccc(O)c(C(=O)c2cc(C#N)c(=O)n(-c3ccc(Cl)cc3)c2)c1,36*,x,-33,29,-12,48*,62*,60*
Cc1cccc(C(=O)Oc2ccccc2/C=N/Nc2ccc([N+](=O)[O-])cc2)c1,5,i,-28,9,-9,39*,39*,51*
COc1ccc(C(=O)Nc2nnc(CC(=O)N/N=C/c3ccc(O)cc3O)s2)cc1,32,i,-24,-13,46,53*,81*,83*
CCN(CC)c1ccc2cc(S(=O)(=O)c3ccc(C)cc3)c(=O)oc2c1,-2,i,-22,50*,10,70*,72*,81*
CC(=O)c1cc(NC(=O)c2ccc(Cl)cc2)c(=O)oc1/C=C/N(C)C,55*,x,-29,121*,6,132*,108*,110*
C=CCN1/C(=C2/SC(=S)N(C)C2=O)Sc2ccccc21,x,x,x,x,15,35*,59*,73*
CCCN1CCC2(CC1)C(C#N)=C(N)Oc1c2sc2nc(C)cc(C)c12,-2,i,-36,1,21,24*,19,27*
Cc1ccc(NC(=O)c2ccccc2NC(=O)CCC(=O)O)cc1,-6,i,3,1,0,-1,x,x
CC(C)C[C@H](NC(=O)c1nc[nH]c1C(=O)N1CCc2ccccc2C1)C(=O)OCc1ccccc1,-1,i,-4,1,-42,-1,x,x
O=[N+]([O-])c1ccc(Cl)c(C[n+]2cccc3ccccc32)c1,6,i,56,4,1,59*,12,19
